Laboratory results reported in ChEMBL document CHEMBL1153011, “Mechanism of unusual formation of 3-(5-phenyl-3H-[1,2,4]dithiazol-3-yl)chromen-4-ones and 4-oxo-4H-chromene-3-carbothioic acid N-phenylamides and their antimicrobial evaluation” (2009).
In brackets after ≈: the same amount, converted by molar mass. Activity calls are given as the source filed them. The rule behind the calls is not given here.

Key:
[1] = tested on: Shigella flexneri; test: Antibacterial activity against Shigella flexneri MTCC 1457 at 1 x 10^-4 ug/ml after 24 hrs by disk diffusion assay; format: functional; conditions: MTCC 1457, 24 h, read-out: GI
In short: (§1)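 Disk diffusion. 100 µl of 4-h nutrient-broth cultures spread on Mueller Hinton agar. Compounds in DMSO (1/10) applied to 8 mm paper disks. After 24 h at 37 °C, growth-inhibition zone diameter measured. DMSO negative control; chloramphenicol and ciprofloxacin positive controls.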

[2] = tested on: Pseudomonas aeruginosa; test: Antibacterial activity against Pseudomonas aeruginosa MTCC 741 after overnight incubation by broth dilution method; format: functional
In short: (§2)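 Bacteria grown at 37 °C on nutrient agar. Compounds dissolved in DMSO (1/10) and tested in twofold serial dilutions in Mueller Hinton broth in tubes. Inoculum was a McFarland-standardized suspension, final 5 × 10^5 CFU/ml, with growth and sterility control tubes. Incubation overnight at 37 °C. MIC read by OD600 as the lowest concentration with no turbidity. DMSO negative control; chloramphenicol and ciprofloxacin positive controls.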

[3] = tested on: Candida tropicalis; test: Antifungal activity against Candida tropicalis MTCC 230 after 24 to 72 hrs by broth dilution method; format: functional
In short: (§3)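 Fungi grown at 25 °C on Sabouraud dextrose agar. Compounds dissolved in DMSO (1/10) and tested at several concentrations in Sabouraud dextrose broth in tubes. Conidial suspension at final 1 × 10^5 CFU/ml, with growth and sterility control tubes. […] DMSO negative control; fluconazole positive control.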

[4] = tested on: Escherichia coli; test: Antibacterial activity against Escherichia coli MTCC 119 at 2.5 x 10^-5 ug/ml after 24 hrs by disk diffusion assay; format: functional; conditions: MTCC 119, 24 h, read-out: GI; in short: as §1
[5] = tested on: Staphylococcus aureus; test: Antibacterial activity against Staphylococcus aureus MTCC 740 at 2.5 x 10^-5 ug/ml after 24 hrs by disk diffusion assay; format: functional; conditions: MTCC 740, 24 h, read-out: GI; in short: as §1
[6] = tested on: Shigella flexneri; test: Antibacterial activity against Shigella flexneri MTCC 1457 at 2.5 x 10^-5 ug/ml after 24 hrs by disk diffusion assay; format: functional; conditions: MTCC 1457, 24 h, read-out: GI; in short: as §1
[7] = tested on: Shigella flexneri; test: Antibacterial activity against Shigella flexneri MTCC 1457 at 5 x 10^-5 ug/ml after 24 hrs by disk diffusion assay; format: functional; conditions: MTCC 1457, 24 h, read-out: GI; in short: as §1
[8] = tested on: Candida albicans; test: Antifungal activity against Candida albicans MTCC 227 after 24 to 72 hrs by broth dilution method; format: functional; in short: as §3
[9] = tested on: Aspergillus niger; test: Antifungal activity against Aspergillus niger MTCC 281 after 24 to 72 hrs by broth dilution method; format: functional; in short: as §3
[10] = tested on: Pseudomonas aeruginosa; test: Antibacterial activity against Pseudomonas aeruginosa MTCC 741 at 1 x 10^-4 ug/ml after 24 hrs by disk diffusion assay; format: functional, organism-based; in short: as §1
[11] = tested on: Staphylococcus aureus; test: Antibacterial activity against Staphylococcus aureus MTCC 740 after overnight incubation by broth dilution method; format: functional; in short: as §2
[12] = tested on: Escherichia coli; test: Antibacterial activity against Escherichia coli MTCC 119 at 5 x 10^-5 ug/ml after 24 hrs by disk diffusion assay; format: functional; conditions: MTCC 119, 24 h, read-out: GI; in short: as §1
[13] = tested on: Escherichia coli; test: Antibacterial activity against Escherichia coli MTCC 119 at 1 x 10^-4 ug/ml after 24 hrs by disk diffusion assay; format: functional; conditions: MTCC 119, 24 h, read-out: GI; in short: as §1
[14] = tested on: Geotrichum candidum; test: Antifungal activity against Geotrichum candidum MTCC 3993 after 24 to 72 hrs by broth dilution method; format: functional; in short: as §3
[15] = tested on: Staphylococcus aureus; test: Antibacterial activity against Staphylococcus aureus MTCC 740 at 1 x 10^-4 ug/ml after 24 hrs by disk diffusion assay; format: functional; conditions: MTCC 740, 24 h, read-out: GI; in short: as §1
[16] = tested on: Pseudomonas aeruginosa; test: Antibacterial activity against Pseudomonas aeruginosa MTCC 741 at 5 x 10^-5 ug/ml after 24 hrs by disk diffusion assay; format: functional, organism-based; in short: as §1
[17] = tested on: Escherichia coli; test: Antibacterial activity against Escherichia coli MTCC 119 after overnight incubation by broth dilution method; format: functional; in short: as §2
[18] = tested on: Shigella flexneri; test: Antibacterial activity against Shigella flexneri MTCC 1457 after overnight incubation by broth dilution method; format: functional; in short: as §2
[19] = tested on: Staphylococcus aureus; test: Antibacterial activity against Staphylococcus aureus MTCC 740 at 5 x 10^-5 ug/ml after 24 hrs by disk diffusion assay; format: functional; conditions: MTCC 740, 24 h, read-out: GI; in short: as §1
[20] = tested on: Pseudomonas aeruginosa; test: Antibacterial activity against Pseudomonas aeruginosa MTCC 741 at 2.5 x 10^-5 ug/ml after 24 hrs by disk diffusion assay; format: functional, organism-based; in short: as §1

Structure (SMILES) | inhibition of growth at 0.0001 µg/mL [1] [%] | MIC [2] | MIC [3] [µg/mL] | inhibition of growth at 25 pg/mL [4] [%] | inhibition of growth at 25 pg/mL [5] [%] | inhibition of growth at 25 pg/mL [6] [%] | inhibition of growth at 50 pg/mL [7] [%] | MIC [8] [µg/mL] | MIC [9] [µg/mL] | growth inhibition (GI) [10] | MIC [11] [µg/mL] | inhibition of growth at 50 pg/mL [12] [%] | inhibition of growth at 0.0001 µg/mL [13] [%] | MIC [14] [µg/mL] | inhibition of growth at 0.0001 µg/mL [15] [%] | growth inhibition (GI) [16] | MIC [17] [µg/mL] | MIC [18] [µg/mL] | inhibition of growth at 50 pg/mL [19] [%] | growth inhibition (GI) [20]
O=c1c(C2N=C(c3ccccc3)SS2)coc2ccc(Cl)cc12 (stereo not given) | 100 | inactive | 28 (≈ 77.8 µM) | 22 | 26.4 | 27.3 | 55.8 | 28 (≈ 77.8 µM) | 125 (≈ 347 µM) | inactive | 98 (≈ 272 µM) | 49.6 | 100 | 30 (≈ 83.4 µM) | 100 | inactive | 100 (≈ 278 µM) | 90 (≈ 250 µM) | 51.5 | inactive
O=c1c(C(=S)Nc2ccccc2)coc2cc(Cl)ccc12 | 100 | inactive | 60 (≈ 190 µM) | – | – | – | 52.2 | 60 (≈ 190 µM) | 80 (≈ 253 µM) | inactive | 125 (≈ 396 µM) | 42.6 | 87.6 | – | 81 | inactive | 115 (≈ 364 µM) | 96 (≈ 304 µM) | 43.6 | inactive
Cc1ccc2occ(C3N=C(c4ccccc4)SS3)c(=O)c2c1 (stereo not given) | 100 | inactive | 52 (≈ 153 µM) | – | 35 | 21 | 60.9 | 60 (≈ 177 µM) | 150 (≈ 442 µM) | inactive | 54 (≈ 159 µM) | 30 | 72.5 | 95 (≈ 280 µM) | 100 | inactive | 132 (≈ 389 µM) | 82 (≈ 242 µM) | 92.7 | inactive
O=C(O)c1cn(C2CC2)c2cc(N3CCNCC3)c(F)cc2c1=O [CIPROFLOXACIN] | – | 1.8 µg/mL (≈ 5.43 µM) | – | – | – | – | – | – | – | – | 0.9 (≈ 2.72 µM) | – | – | – | – | – | 1.2 (≈ 3.62 µM) | 1.4 (≈ 4.23 µM) | – | –
O=c1c(C2N=C(c3ccccc3)SS2)coc2ccc(F)cc12 (stereo not given) | 100 | inactive | 42 (≈ 122 µM) | – | – | 28.4 | 62.3 | 30 (≈ 87.4 µM) | 50 (≈ 146 µM) | inactive | 205 (≈ 597 µM) | 12.3 | 80.9 | 32 (≈ 93.2 µM) | 48.8 | inactive | 120 (≈ 349 µM) | 80 (≈ 233 µM) | 23.9 | inactive
O=c1c(C2N=C(c3ccccc3)SS2)coc2cc(Cl)c(F)cc12 (stereo not given) | 100 | inactive | 28 (≈ 74.1 µM) | – | 32.9 | 48.3 | 98.5 | 40 (≈ 106 µM) | 90 (≈ 238 µM) | inactive | 72 (≈ 191 µM) | 14 | 30.5 | 5 (≈ 13.2 µM) | 100 | inactive | 350 (≈ 926 µM) | 52 (≈ 138 µM) | 68.7 | inactive
O=C(N[C@H](CO)[C@H](O)c1ccc([N+](=O)[O-])cc1)C(Cl)Cl [CHLORAMPHENICOL] | – | 2.7 µg/mL (≈ 8.36 µM) | – | – | – | – | – | – | – | – | 13.6 (≈ 42.1 µM) | – | – | – | – | – | 2.5 (≈ 7.74 µM) | 5.6 (≈ 17.3 µM) | – | –
O=c1c(C(=S)Nc2ccccc2)coc2ccc(F)cc12 | – | inactive | – | – | – | – | – | – | 120 (≈ 401 µM) | inactive | – | 73.8 | 100 | – | – | inactive | 68 (≈ 227 µM) | – | – | inactive
OC(Cn1cncn1)(Cn1cncn1)c1ccc(F)cc1F [FLUCONAZOLE] | – | – | 25 (≈ 81.6 µM) | – | – | – | – | 24 (≈ 78.4 µM) | 49 (≈ 160 µM) | – | – | – | – | 9 (≈ 29.4 µM) | – | – | – | – | – | –
O=c1c(C2N=C(c3ccccc3)SS2)coc2ccccc12 (stereo not given) | 100 | inactive | 40 (≈ 123 µM) | 24.8 | 30.2 | 44.3 | 85.5 | 30 (≈ 92.2 µM) | 90 (≈ 277 µM) | inactive | 68 (≈ 209 µM) | 56.7 | 100 | 32 (≈ 98.3 µM) | 100 | inactive | 88 (≈ 270 µM) | 58 (≈ 178 µM) | 73.9 | inactive
O=c1c(C(=S)Nc2ccccc2)coc2cc(Cl)c(Cl)cc12 | 100 | inactive | – | 20.4 | 3.78 | 8.82 | 60.9 | 75 (≈ 214 µM) | – | inactive | 55 (≈ 157 µM) | 78.3 | 100 | – | 100 | inactive | 64 (≈ 183 µM) | 62 (≈ 177 µM) | 90.9 | inactive
O=c1c(C(=S)Nc2ccccc2)coc2ccccc12 | 100 | inactive | – | 38.5 | 35.6 | – | 55.3 | – | 90 (≈ 320 µM) | inactive | 70 (≈ 249 µM) | 85.5 | 100 | – | 100 | inactive | 62 (≈ 220 µM) | 92 (≈ 327 µM) | 76.2 | inactive
